What was measured:
[1] = Solubility of the compound in 0.1 % DMSO/PBS solution assessed as radius of the aggregate particle at 4 uM measured over 10 mins by dynamic light scattering method; format: physicochemical; conditions: buffer
Method in brief: (§1)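 DMSO stocks (1, 4, 10 mM) were centrifuged, then diluted 1000× into PBS (final 0.1% DMSO). Dynamic light scattering used a 659 nm laser at a 90° angle and 25 °C, with 10–15 s acquisitions over 10 min. Radius came from a cumulant fit of averaged autocorrelation functions at the lowest concentration giving 3× buffer signal. Values are SD of ≥3 independent measurements.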

[2] = Solubility of the compound in 0.1 % DMSO/PBS solution at 4 uM after 2 hrs by HPLC analysis; format: physicochemical; conditions: buffer
Method in brief: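 A 4 mM DMSO stock was diluted 1000× into PBS, vortexed, sonicated 20 min at 25 °C and equilibrated 2 h at room temperature. After centrifugation for 20 min, the supernatant was analysed by HPLC at 310 nm against a standard curve. Maximum concentration was estimated from quantitation of the stock in 0.1% DMSO/water. Values are SD of ≥3 independent measurements.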

[3] = Solubility of the compound in 0.1 % DMSO/PBS solution at 4 uM after 2 hrs by HPLC analysis in presence of 6 mg/ml hypromellose; format: physicochemical; conditions: buffer
Method in brief: (§2)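 The 4 mM DMSO stock was diluted 1000× into PBS containing 35 mM dextrose, 5 mM γCD, 50 mM HpβCD or 6 mg/mL hypromellose. Samples were sonicated 20 min at 25 °C, equilibrated 2 h at room temperature and centrifuged. The soluble fraction was measured by HPLC peak area at 310 nm against a standard curve. Values are SD of ≥3 independent measurements.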

[4] = Solubility of the compound in 0.1 % DMSO/PBS solution at 4 uM after 2 hrs by HPLC analysis in presence of 5 mM gamma-cyclodextrin; format: physicochemical; conditions: buffer; method in brief: as §2
[5] = Solubility of the compound in 0.1 % DMSO/PBS solution at 4 uM after 2 hrs by HPLC analysis in presence of 35 mM dextrose; format: physicochemical; conditions: buffer; method in brief: as §2
[6] = Solubility of the compound in 0.1 % DMSO/PBS solution assessed as radius of the aggregate particle at 1 uM measured over 10 mins by dynamic light scattering method; format: physicochemical; conditions: buffer; method in brief: as §1
[7] = Solubility of the compound in 0.1 % DMSO/PBS solution at 4 uM after 2 hrs by HPLC analysis in presence of 50 mM 2-hydroxypropyl-beta-cyclodextrin; format: physicochemical; conditions: buffer; method in brief: as §2
Plasma [8] = assay: Drug uptake in C57Bl/6 mouse plasma at 120 nmol, ip in 20 % DMSO/PBS vehicle measured after 24 hrs; format: ADME, organism-based; conditions: in vivo
Method in brief: (§3)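 C57bl/6 mice, 8–12 weeks old, received an IP injection of 200 μL PBS containing 120 nmol compound in the stated vehicle. Under isoflurane, blood was drawn retro-orbitally at three time points. Plasma from four mice was pooled (5 μL each), precipitated with methanol, spiked with Boc-Py-OMe as internal control, and quantified by HPLC at 310 nm against a standard curve.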

Plasma [9] = assay: Drug uptake in C57Bl/6 mouse plasma at 120 nmol, ip in 1 % DMSO/80 mM HPbeta-CD/PBS vehicle measured after 24 hrs; format: ADME, organism-based; conditions: in vivo; method in brief: as §3
[10] = Plasma concentration of compound in C57Bl/6 mouse at 120 nmol, ip in 1 % DMSO/80 mM HPbeta-CD/PBS vehicle measured after 1.5 hrs; format: ADME, organism-based; method in brief: as §3
[11] = Plasma concentration of compound in C57Bl/6 mouse at 120 nmol, ip in 20 % DMSO/PBS vehicle measured after 1.5 hrs; format: ADME, organism-based; method in brief: as §3
[12] = Solubility of the compound in 20 % DMSO/PBS; format: physicochemical; conditions: buffer
A549 [13] = assay: Drug uptake in human A549 cells incubated with mouse plasma isolated 1.5 hr post administration with compound measured after 16 hrs by confocal microscopy; format: ADME, cell-based
Method in brief: (§4)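 A549 cells were seeded at 100k cells/mL in F-12K/10% FBS and allowed to adhere for 18 h at 37 °C in 5% CO2. Medium was replaced with 200 μL fresh medium plus 20 μL plasma. The plasma came from mice given 120 nmol IP in 20% DMSO/80 mM HpβCD/PBS. After 16 h, live cells were imaged by confocal microscopy (63× oil objective, fluorescein filters).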

A549 [14] = assay: Drug uptake in human A549 cells incubated with mouse plasma isolated 4.5 hr post administration with compound measured after 16 hrs by confocal microscopy; format: ADME, cell-based; method in brief: as §4

Row | SMILES | Activity [1] | solubility [2] | further results
1 | CC(=O)N[C@@H](CNC(=O)c1cc(NC(=O)c2cc(NC(=O)c3cc(NC(=O)c4nccn4C)cn3C)cn2C)cn1C)CC(=O)Nc1cn(C)c(C(=O)Nc2cc(C(=O)Nc3cc(C(=O)Nc4cc(C(=O)NCCCN(C)CCCNC(=O)c5cccc(C(=O)O)c5)n(C)c4)n(C)c3)n(C)c2)n1 | 74 nm | Insoluble | –
2 | CN(CCCNC(=O)c1cccc(C(=O)O)c1)CCCNC(=O)c1cc(NC(=O)c2cc(NC(=O)c3cc(NC(=O)c4nc(NC(=O)C[C@H](CNC(=O)c5cc(NC(=O)c6cc(NC(=O)c7cc(NC(=O)c8nccn8C)cn7C)cn6C)cn5C)NC(=O)c5ccccc5)cn4C)cn3C)cn2C)cn1C | 127 nm | Insoluble | Activity [6]: 87 nm
3 | CN(CCCNC(=O)c1cc(NC(=O)c2cc(NC(=O)c3cc(NC(=O)c4nc(NC(=O)C[C@@H](N)CNC(=O)c5cc(NC(=O)c6cc(NC(=O)c7cc(NC(=O)c8nccn8C)cn7C)cn6C)cn5C)cn4C)cn3C)cn2C)cn1C)CCCNC(=S)Nc1ccc(-c2c3ccc(=O)cc-3oc3cc(O)ccc23)c(C(=O)O)c1 | – | – | Activity [6]: 294 nm
4 | CN(CCCNC(=O)c1cc(NC(=O)c2cc(NC(=O)c3cc(NC(=O)c4nc(NC(=O)C[C@H](CNC(=O)c5cc(NC(=O)c6cc(NC(=O)c7cc(NC(=O)c8nccn8C)cn7C)cn6C)cn5C)NC(=O)c5ccccc5)cn4C)cn3C)cn2C)cn1C)CCCNC(=S)Nc1ccc(-c2c3ccc(=O)cc-3oc3cc(O)ccc23)c(C(=O)O)c1 | – | – | Activity [6]: 147 nm
5 | CN(CCCNC(=O)c1cccc(C(=O)O)c1)CCCNC(=O)c1cc(NC(=O)c2cc(NC(=O)c3cc(NC(=O)c4cc(NC(=O)[C@H](N)CCNC(=O)c5cc(NC(=O)c6cc(NC(=O)c7nc(NC(=O)c8nccn8C)cn7C)cn6C)cn5C)cn4C)cn3C)cn2C)cn1C | 124 nm | Insoluble | solubility [3]: soluble; solubility [7]: soluble; solubility [4]: soluble; Drug uptake (Plasma [8]): Not Active; Drug uptake (Plasma [9]): Not Active; concentration at 1.5 h [10]: 13 µM; concentration at 1.5 h [11]: 13 µM; solubility [5]: Insoluble
6 | CC(=O)N[C@@H](CNC(=O)c1cc(NC(=O)c2cc(NC(=O)c3nc(NC(=O)c4nccn4C)cn3C)cn2C)cn1C)CC(=O)Nc1cc(C(=O)Nc2cc(C(=O)Nc3cc(C(=O)Nc4cc(C(=O)NCCCN(C)CCCNC(=O)c5cccc(C(=O)O)c5)n(C)c4)n(C)c3)n(C)c2)n(C)c1 | 100 nm | Insoluble | solubility [7]: soluble
7 | CN(CCCNC(=O)c1cccc(C(=O)O)c1)CCCNC(=O)c1cc(NC(=O)c2cc(NC(=O)c3cc(NC(=O)c4cc(NC(=O)C[C@H](CNC(=O)c5cc(NC(=O)c6cc(NC(=O)c7nc(NC(=O)c8nccn8C)cn7C)cn6C)cn5C)NC(=O)c5ccccc5)cn4C)cn3C)cn2C)cn1C | 176 nm | Insoluble | solubility [7]: soluble; Activity [6]: 123 nm
8 | CN(CCCNC(=O)c1cc(NC(=O)c2cc(NC(=O)c3cc(NC(=O)c4cc(NC(=O)[C@H](N)CCNC(=O)c5cc(NC(=O)c6cc(NC(=O)c7nc(NC(=O)c8nccn8C)cn7C)cn6C)cn5C)cn4C)cn3C)cn2C)cn1C)CCCNC(=S)Nc1ccc(-c2c3ccc(=O)cc-3oc3cc(O)ccc23)c(C(=O)O)c1 | – | – | solubility [12]: Insoluble; Drug uptake (A549 [13]): Active; Drug uptake (A549 [14]): Not Active
9 | CN(CCCNC(=O)c1cccc(C(=O)O)c1)CCCNC(=O)c1cc(NC(=O)c2cc(NC(=O)c3cc(NC(=O)c4nc(NC(=O)[C@H](N)CCNC(=O)c5cc(NC(=O)c6cc(NC(=O)c7cc(NC(=O)c8nccn8C)cn7C)cn6C)cn5C)cn4C)cn3C)cn2C)cn1C | 182 nm | Insoluble | –

Now from value to compound, other results behind:

Row | Activity [1] | solubility [2] | SMILES | further results
10 | 197 nm | Insoluble | Cn1cc2cc1C(=O)NCCCC(=O)Nc1cn(C)c(n1)C(=O)Nc1cn(C)c(n1)C(=O)Nc1cc(n(C)c1)C(=O)Nc1cc(n(C)c1)C(=O)NC[C@H](N)CC(=O)Nc1cc(n(C)c1)C(=O)Nc1cc(n(C)c1)C(=O)Nc1cc(n(C)c1)C(=O)N2 | solubility [3]: soluble; solubility [4]: soluble; solubility [5]: Insoluble
11 | 347 nm | Insoluble | Cn1cc2cc1C(=O)NC[C@H](N)CC(=O)Nc1cc(n(C)c1)C(=O)Nc1cc(n(C)c1)C(=O)Nc1cc(n(C)c1)C(=O)Nc1cc(n(C)c1)C(=O)NC[C@H](N)CC(=O)Nc1cn(C)c(n1)C(=O)Nc1cn(C)c(n1)C(=O)Nc1cc(n(C)c1)C(=O)N2 | –
12 | 182 nm | Insoluble | CC(=O)N[C@H]1CNC(=O)c2cc(cn2C)NC(=O)c2cc(cn2C)NC(=O)c2nc(cn2C)NC(=O)c2nc(cn2C)NC(=O)C[C@@H](NC(C)=O)CNC(=O)c2cc(cn2C)NC(=O)c2cc(cn2C)NC(=O)c2cc(cn2C)NC(=O)c2cc(cn2C)NC(=O)C1 | –
13 | 108 nm | Insoluble | CN(CCCNC(=O)c1cccc(C(=O)O)c1)CCCNC(=O)c1cc(NC(=O)c2cc(NC(=O)c3cc(NC(=O)c4cc(NC(=O)C[C@@H](N)CNC(=O)c5cc(NC(=O)c6cc(NC(=O)c7nc(NC(=O)c8nccn8C)cn7C)cn6C)cn5C)cn4C)cn3C)cn2C)cn1C | solubility [7]: soluble
14 | 104 nm | Insoluble | CN(CCCNC(=O)c1cccc(C(=O)O)c1)CCCNC(=O)c1cc(NC(=O)c2cc(NC(=O)c3cc(NC(=O)c4nc(NC(=O)C[C@@H](N)CNC(=O)c5cc(NC(=O)c6cc(NC(=O)c7cc(NC(=O)c8nccn8C)cn7C)cn6C)cn5C)cn4C)cn3C)cn2C)cn1C | –

Reference: ChEMBL document CHEMBL2163323, “Characterization and solubilization of pyrrole-imidazole polyamide aggregates” (J Med Chem, 2012)
